Laboratory results from ChEMBL document CHEMBL1165878, “First biological evaluation of developed 3-benzyloxyfluorenes as novel class of MDR modulators” (Eur J Med Chem, 2010).

Experiments:
[1] = Lipophilicity, log P of the compound; format: physicochemical; settings: octanol/water
[2] = target: T1, ATP-dependent translocase ABCB1 (Homo sapiens, UniProt P08183); experiment: Inhibition of ABCB1 efflux pump-mediated rhodamine 123 uptake expressed in mouse L5178Y cells assessed as fluorescence activity ratio at 1 uM; format: cell-based
T1 sequence (P08183 whole entry): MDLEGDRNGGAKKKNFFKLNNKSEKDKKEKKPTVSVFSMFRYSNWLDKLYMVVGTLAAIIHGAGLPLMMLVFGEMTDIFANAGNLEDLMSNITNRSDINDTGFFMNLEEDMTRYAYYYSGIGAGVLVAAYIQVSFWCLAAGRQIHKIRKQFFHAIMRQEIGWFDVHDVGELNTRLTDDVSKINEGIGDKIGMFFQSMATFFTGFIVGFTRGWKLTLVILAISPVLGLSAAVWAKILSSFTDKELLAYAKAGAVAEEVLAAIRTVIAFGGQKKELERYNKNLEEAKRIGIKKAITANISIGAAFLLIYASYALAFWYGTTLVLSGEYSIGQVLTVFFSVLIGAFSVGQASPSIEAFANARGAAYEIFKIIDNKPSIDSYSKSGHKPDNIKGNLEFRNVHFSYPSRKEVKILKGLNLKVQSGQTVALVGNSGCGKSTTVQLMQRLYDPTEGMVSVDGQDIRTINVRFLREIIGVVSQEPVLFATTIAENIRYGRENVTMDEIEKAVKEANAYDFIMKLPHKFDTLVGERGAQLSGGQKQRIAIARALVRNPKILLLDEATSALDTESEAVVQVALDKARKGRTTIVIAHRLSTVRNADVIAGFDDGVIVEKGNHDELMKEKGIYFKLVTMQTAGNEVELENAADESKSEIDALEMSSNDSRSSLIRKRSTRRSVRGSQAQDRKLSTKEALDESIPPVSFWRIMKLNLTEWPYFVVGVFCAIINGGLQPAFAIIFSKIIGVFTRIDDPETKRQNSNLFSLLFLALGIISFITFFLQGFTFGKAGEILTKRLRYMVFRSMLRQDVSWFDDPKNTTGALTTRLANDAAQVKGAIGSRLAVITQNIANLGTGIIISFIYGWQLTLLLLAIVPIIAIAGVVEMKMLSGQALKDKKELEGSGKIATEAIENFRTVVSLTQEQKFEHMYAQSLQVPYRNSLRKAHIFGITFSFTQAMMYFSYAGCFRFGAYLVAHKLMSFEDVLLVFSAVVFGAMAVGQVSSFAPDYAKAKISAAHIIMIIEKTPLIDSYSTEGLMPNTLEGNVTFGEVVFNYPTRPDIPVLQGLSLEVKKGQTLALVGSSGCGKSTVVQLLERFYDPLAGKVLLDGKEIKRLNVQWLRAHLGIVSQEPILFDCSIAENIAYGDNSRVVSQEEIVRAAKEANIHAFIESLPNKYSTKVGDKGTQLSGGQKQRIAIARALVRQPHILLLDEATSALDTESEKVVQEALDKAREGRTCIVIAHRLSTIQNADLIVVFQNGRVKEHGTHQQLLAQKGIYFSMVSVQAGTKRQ

[3] = target: T1, ATP-dependent translocase ABCB1; experiment: Inhibition of ABCB1 efflux pump-mediated rhodamine 123 uptake expressed in mouse L5178Y cells assessed as fluorescence activity ratio at 10 uM; format: cell-based
How it was run: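 Mouse T lymphoma L5178Y parental line and an mdr1-retrovirally transfected subline overexpressing only ABCB1, grown in McCoy's 5A with 10% heat-inactivated horse serum and 2 mM glutamine. Rhodamine 123 uptake measured by flow cytometry, 1 ×10⁴ cells each, after resuspension in PBS. FAR = fluorescence of treated ABCB1 subline over parental line, each corrected to untreated control; mean of two determinations.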

SMILES	logP [1]	Ratio [2]	Ratio [3]
Oc1ccc2oc3ncc(OCc4ccc(Cl)cc4)c(-c4ccccc4)c3c2c1	5.97	1.23	56.85
Oc1ccc2oc3ncc(OCc4cccc(Cl)c4)c(-c4ccc(Cl)cc4)c3c2c1	6.59	1.53	21.48
Oc1ccc2oc3ncc(OCc4ccc(Cl)cc4)c(-c4ccc(Cl)cc4)c3c2c1	6.59	1.11	5.92
Oc1ccc2oc3ncc(OCc4cccc(Cl)c4)c(-c4cccc(Cl)c4)c3c2c1	6.59	1	17.14
Oc1ccc2oc3ncc(OCc4ccc(Cl)cc4)c(-c4cccc(Cl)c4)c3c2c1	6.59	1.81	2.61

More lines, now with the values ahead:

logP [1]	Ratio [2]	Ratio [3]	SMILES
5.97	1.35	10.47	Oc1ccc2oc3ncc(OCc4ccccc4)c(-c4cccc(Cl)c4)c3c2c1
5.38	1.75	34.49	Oc1ccc2oc3ncc(OCc4ccccc4)c(-c4ccccc4)c3c2c1
5.97	3.04	95.58	Oc1ccc2oc3ncc(OCc4ccccc4)c(-c4ccc(Cl)cc4)c3c2c1
5.97	1.26	57.42	Oc1ccc2oc3ncc(OCc4cccc(Cl)c4)c(-c4ccccc4)c3c2c1
